# CHRM4 antagonist: CHRM4 antagonism in calcium assay; P08173; CHO-hM4 cells, ACh EC80, Fluo-8 calcium fluorescence; inhibition, % at 3 µM; actives 0.73% (n = 360,000);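 active = inhibition above its plate's cutoff, the mean inhibition of sample wells plus 3 SD, cut at about 27% in these data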;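 note: 0% = acetylcholine EC80 with DMSO and 100% = DMSO without agonist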
# Target sequence (P08173 whole entry, looked up): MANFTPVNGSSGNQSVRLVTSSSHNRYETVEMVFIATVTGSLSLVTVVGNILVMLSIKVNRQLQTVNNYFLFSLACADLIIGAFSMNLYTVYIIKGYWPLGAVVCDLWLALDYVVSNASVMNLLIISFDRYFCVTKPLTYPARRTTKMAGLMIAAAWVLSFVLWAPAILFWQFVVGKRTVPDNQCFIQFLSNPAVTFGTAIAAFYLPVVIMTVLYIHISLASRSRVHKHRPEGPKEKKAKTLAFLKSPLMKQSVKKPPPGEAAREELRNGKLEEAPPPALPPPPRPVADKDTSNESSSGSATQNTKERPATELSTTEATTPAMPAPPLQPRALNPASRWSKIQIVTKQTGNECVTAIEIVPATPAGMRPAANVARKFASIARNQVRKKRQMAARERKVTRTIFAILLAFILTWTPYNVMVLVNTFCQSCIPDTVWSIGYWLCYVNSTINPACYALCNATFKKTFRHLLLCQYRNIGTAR
# M4 PAM: potentiates acetylcholine response at human M4 receptor; P08173; CHO-K1 hM4/Gqi5, Fluo-8 calcium fluorescence, ACh EC20; 0% = ACh EC20, 100% = maximal ACh; activation, % at 3 µM; actives 0.4% (n = 360,000);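 active = activation above its plate's cutoff, the mean activation of sample wells plus 3 SD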
# CHRM4 agonist: CHRM4 agonism in calcium assay | P08173 | CHO-K1 hM4/Gqi5, Fluo-8 calcium fluorescence; vehicle 0%, full acetylcholine response 100% | activation, % at 3 µM | actives 0.14% (n = 360,000) | AID 624127;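 active = activation above the run mean over all test wells plus 3 SD, cut at about 32% in these data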;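 note: peak over basal fluorescence ratio per well then scaled between controls; 0% = DMSO wells and 100% = acetylcholine at EC100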
# M5 ag: agonists of human muscarinic M5 receptor (CHRM5); CHO-K1 hM5 cells, Fluo-8 calcium fluorescence; 0% DMSO wells, 100% maximal acetylcholine response; AID 624037; activation, % at 3 µM; actives 0.19% (n = 360,000);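 active = activation above the run's mean over test compounds plus 3 SD, cut at about 23% in these data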;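 note: signal is peak over basal fluorescence ratio across the kinetic read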
# CHRM5 PAM: CHRM5 positive allosteric modulation. P08912. CHO-K1 hM5, Fluo-8 calcium, ACh EC20 PAM; 0% = ACh EC20, 100% = ACh EC100. activation, % at 3 µM. actives 0.3% (n = 360,000);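 active = activation above the run cutoff, the mean activation of all test compounds plus 3 SD, cut at about 18% in these data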
#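 System: CHO-K1 hM5 cells. Reagent: acetylcholine, EC20 level. Compound dosing: single dose, 3 µM nominal final test concentration. Timing: Post-acetylcholine fluorescence recording 140 s. Detection: Fluo-8 calcium fluorescence. Read-out: % activation, ACh-normalized. Benchmarks: ACh EC20 and EC100 wells. Repeats: singlicate, one well per test compound.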
# M5 antag: CHRM5 antagonism in calcium assay. CHO-hM5 cells, Fluo-8 calcium fluorescence, ACh EC80. inhibition, % at 3 µM. AID 624040. actives 0.59% (n = 360,000). P08912;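 active = inhibition above a per-plate cutoff, the mean of that plate's test compounds plus 3 SD, cut at about 27% in these data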;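 note: 0% = acetylcholine EC80 with DMSO and 100% = DMSO without agonist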
# Numbers without * were called inactive. Shown are actives, neighbours in structure and some others; about 1.8% of the full set was active somewhere.
SMILES,CHRM4 antagonist,M4 PAM,CHRM4 agonist,M5 ag,CHRM5 PAM,M5 antag
Cn1cnnc1SCCC(=O)Nc1ccccc1,7,38*,1,7,3,-2
Cc1ccc(C)c(C(=O)CSc2n[nH]c(C(C)C)n2)c1,-20,2,1,-2,34*,-4
COc1ccccc1CNC(=O)Cn1nc(C)c([N+](=O)[O-])c1C,1,4,0,-1,8,8
CN(CC(=O)Nc1cc(S(=O)(=O)N2CCCC2)ccc1Cl)Cc1nc2ccccc2c(=O)[nH]1,4,-8,6,-5,-10,14
O=c1[nH]c2cc(F)ccc2c2ccc(F)cc12,-13,-2,1,-2,19*,-9
O=C1C[C@@H]2c3c(cccc3CN1Cc1ccc(F)cc1)C[C@@H](O)[C@H]2O,3,1,8,2,-13,6
S=P(N1CC1)(N1CC1)N1CC1,4,0,2,0,-1,-2
C[C@H]1CN([C@@H](C)CO)C(=O)c2cc(C#Cc3ccccn3)cnc2O[C@@H]1CN(C)Cc1ccccc1,-18,8,1,-1,4,-4
CCN1CCN(CC(=O)Nc2ccc(C(C)=O)cc2)CC1,-6,5,0,-3,1,-1
COc1cccc(C(C)(O)c2nc(-c3ccc(S(C)(=O)=O)cc3)cs2)c1 (stereo not given),-4,1,7,2,-5,-11
CCOC(=O)COc1ccc(S(=O)(=O)N2CCN(c3ccc(OC)cc3)CC2)cc1,9,-9,14,-3,-15,33*
N#Cc1ccc(OCC(O)CN2CCN(C(c3ccccc3)c3ccccc3)CC2)cc1 (stereo not given),32*,-19,0,-6,-18,37*
CCc1noc(C)c1C(=O)OCC(=O)Nc1cccc(C)c1,7,0,1,-3,0,17
Cc1ccc(C(O)(CCN2CCCCC2)c2ccccc2)cc1 (stereo not given),93*,-17,2,-8,-21,96*
CCCCC(=O)N1CCN(c2nc3ccc(Cl)cc3s2)CC1,2,23*,15,0,-8,5
CCc1c(-c2cccc(Br)c2)ncn1Cc1cccc(-c2ccccc2)c1,7,-1,4,0,-7,3
COC(=O)C1=C(C)NC(C)=C(C(=O)OC)C1c1ccc(NC(C)=O)cc1,2,10,2,44*,-16,14
COc1cc(CC(=O)N2c3ccccc3N=C(c3ccccc3)C2C(=O)NCc2ccccc2)cc(OC)c1 (stereo not given),-7,-2,8,4,-10,8
COc1cc(NC(=O)CN(C)S(=O)(=O)c2ccc(C)cc2)cc(OC)c1,-8,18*,2,-12,5,-6
COc1ccc(C2=NOC(C(=O)N3CCOCC3)C2)cc1OC (stereo not given),-14,12,0,-2,-2,-4
C#CC[N+]1(CC#Cc2ccccc2)CCCC1,2,-5,1,-7,-13,0
O=C1Nc2ccccc2/C1=C/C(=O)c1cccs1,8,-9,5,8,19*,16
CCCCN(CCCC)c1ccc(C(=O)c2ccccc2C(=O)O)c(O)c1,21,-26,34*,10,-2,3
CC(C)(C)c1ccc(-c2cn(-c3ccc(Br)cc3)c3[n+]2CCCS3)cc1,50*,-19,3,-11,-20,58*
Cc1cc(Cl)cc(Cl)c1OCC(=O)NCc1ccco1,2,3,0,-10,22*,1
SMILES,CHRM4 antagonist,M4 PAM,CHRM4 agonist,M5 ag,CHRM5 PAM,M5 antag
CC1=C(C)/C(=N\OS(=O)(=O)c2ccc(C)cc2)C=CC1=O,60*,-9,12,13,3,24
O=C(O)c1ccccc1C(=O)OC1CCCC2CCCC21 (stereo not given),-3,0,0,-5,3,7
O=C(C[n+]1cc(-c2ccc(Cl)cc2)n2c1CCC2)N1c2ccccc2Sc2ccccc21,97*,-19,9,-10,-18,99*
COc1ccccc1CNc1nc2cc(-c3ccccc3C)sc2c(=O)n1C,-7,5,0,-1,-4,-1
CN(C)CCNc1nc2sc3c(c2c(=O)n1CCc1ccccc1)CCCCC3,31*,-13,19,8,-19,17
CN(CC(=O)Nc1ccc(C#N)cc1)Cc1ccc(Cl)cc1,8,-14,3,-1,-12,14
CN(C)CCCNCCCNC(=O)c1ccccn1,4,4,1,-4,0,9
O=C(Nc1nnc(-c2ccco2)o1)C1CC1,-4,13,2,6,23*,-8
COc1ccccc1OC(=O)CCN1c2ccccc2Sc2ccccc21,-14,-2,-1,0,-8,9
COc1ccc(N2CCN(Cc3nc(N)nc(Nc4ccccc4OC)n3)CC2)cc1,27*,10,-1,0,-7,-2
C#CCNC(=O)C[C@@H]1C[C@@]2(C(=O)OC)CCCCC=C2N(CCc2ccc(OC)c(OC)c2)C1=O,-14,-4,14,6,-7,2
C[C@@H]1CCCCO[C@H](CN(C)C(=O)Nc2ccccc2)[C@@H](C)CN([C@H](C)CO)C(=O)c2cc(NS(=O)(=O)c3cn(C)cn3)ccc2O1,-6,-1,0,2,1,-4
O=C(Nc1cccc(Br)c1)Oc1cccc2cccnc12,17,-10,14,9,-21,34*
CCC1CCCCN1CCCNC(=O)c1c(O)nc2ccccn2c1=O (stereo not given),-5,1,1,-2,0,8
O=C(C(=Cc1ccccc1)CN1CCCCC1)c1ccccc1,29*,-9,0,-12,-36,17
CCOC(=O)Nc1nc2ccccc2s1,-1,-4,1,2,-5,3
O=C(CCNc1cccc(F)c1)c1cccc([N+](=O)[O-])c1,-14,-8,1,-10,-9,8

# Screening results (PubChem)
